# Ba/F3 V617F tox – lowers viability of Ba/F3 cells expressing EpoR and JAK2V617F; ATP luminescence; inhibition, % at 5.6 µM; 220,000 compounds, 1.1% hits;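 active = inhibition above the campaign mean plus 3 SD over all tested compounds, cut at about 24% in these data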;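 note: cytokine-independent growth of Ba/F3 cells driven by EpoR plus mutant JAK2; 0% = DMSO-treated cells and 100% = JAK inhibitor I control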
# APP transl inh – APP translation inhibition; SH-SY5Y APP 5'UTR-luciferase reporter, luminescence; inhibition, % at 2 µM; 190,000 compounds, 0.82% hits; AID 1285;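 active = inhibition above a set limit, derived from the sample mean plus 3 SD, cut at about 45% in these data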
# BaF3 tox – reduces parental Ba/F3 cell viability, JAK2V617F counter-screen; inhibition, % at 5.6 µM; CellTiter-Glo ATP luminescence; 220,000 compounds, 1.1% hits; AID 1486;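 active = inhibition above a per-campaign cutoff, the mean inhibition of all tested compounds plus 3 SD, cut at about 27% in these data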;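 note: 0% = DMSO wells and 100% = JAK Inhibitor I control wells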
# MT stabilizer – microtubule stabilizers in HeLa cells; HeLa tubulin immunostaining HCS, 24 h; share of cells brighter than vehicle mean+2SD; 200,000 compounds, 0.83% hits; % tubulin-high responders, % at 10 µM;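 active = plate Z-score above 3 for both tubulin-high and condensed-nucleus cell shares, with cell loss under 80%, at 10 µM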;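 note: anti alpha tubulin signal scored within the nucleus-defined area of each cell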
# IEC-6 tox – counter-screen for KLF5 inhibitors: cytotoxicity in IEC-6 cells; IEC-6 cytotoxicity, luminescence viability; inhibition, % at 5 µM; 290,000 compounds, 0.78% hits; AID 1825; in the data active = inhibition above about 22%;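 note: 0% = plate median of test compound wells and 100% = cytotoxic reference compound wells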
# b-catenin transl – modulators of beta-catenin nuclear translocation; HeLa beta-catenin nuclear translocation, immunofluorescence imaging; AID 1665; nuclear translocation activity, % at 5 µM; 190,000 compounds, 0.3% hits;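 active = nuclear translocation activity above 50% at 5 µM, with a well cell count of 50 or more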;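 note: per-cell ratio of nuclear to cytoplasmic median beta-catenin stain intensity; plate controls were DMSO negative control for no effect and GSK-3 inhibitor IX positive control for full effect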
#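 Test system: human HeLa cells, native beta-catenin. Compound dosing: 5 µM primary single dose, 0.1% DMSO, 0.02–20 µM confirmation series. Incubation: compound exposure 24 h at 37°C. Detection: beta-catenin immunostaining with DAPI counterstain, 20x imaging, 6 fields/well. Read-out basis: Nuclear/cytoplasmic beta-catenin signal ratio, % activation.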
# BaF3 parental 2 – parental Ba/F3 viability inhibition for JAK2V617F counter-screen | shares compounds with Ba/F3 V617F tox | CellTiter-Glo luminescence; cells kept alive by added IL-3 | inhibition, % at 5.6 µM | 580 compounds, 31% hits;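 active = cell growth inhibition above the hit limit set in the earlier mutant JAK2 cell screen, cut at about 27% in these data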;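 note: plate controls were DMSO-treated cells for no effect and JAK Inhibitor I control wells for full effect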
# JAK2V617F confrm – Ba/F3 EpoR-JAK2V617F viability loss, confirmation; shares compounds with Ba/F3 V617F tox; CellTiter-Glo luminescence; 580 compounds, 66% hits; AID 1521; inhibition, % at 5.6 µM;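 active = mean inhibition above the hit cutoff derived in the earlier primary screen, cut at about 25% in these data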;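 note: 0% = DMSO-treated cells and 100% = JAK inhibitor I control wells; higher means lower luminescence from reduced cell ATP and viability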
# Starred values were filed as active, the others as inactive; · = not tested or not shown. Most compounds without a hit are left out; they make up all but 2.2% or so of the library.
SMILES,Ba/F3 V617F tox,APP transl inh,BaF3 tox,MT stabilizer,IEC-6 tox,b-catenin transl,BaF3 parental 2,JAK2V617F confrm
Cc1csc2nc3cc(C(N)=O)ccc3c(=O)n12,·,·,·,·,·,-1,·,·
COc1ccc(OC)c(NC(=O)COC(=O)CSc2ccc(Cl)cc2)c1,-1,15,6,4,0,0,·,·
O=c1c(Br)c(N2CCCC2)cnn1-c1ccccc1,0,-93,4,3,-2,-3,·,·
CCCn1c(NCc2ccco2)nc2c1c(=O)n(C)c(=O)n2C,-2,0,6,2,-5,-1,·,·
C=CCn1c(CNC(=O)c2ccco2)nnc1SCC(=O)N1c2ccccc2Sc2ccccc21,71*,-2,22,3,3,·,-1,-1
CC(=O)C1=C(O)CC(C)(C)CC1=NCCc1nc2ccccc2[nH]1,102*,3,3,4,4,1,-3,3
CCOc1ccc(C2/C(=C(/O)c3ccc(S(=O)(=O)N4CCCCC4)cc3)C(=O)C(=O)N2CCCOC)cc1OC (centres undefined),·,·,·,·,4,·,·,·
O=C(c1ccco1)N(Cc1cc2ccccc2[nH]c1=O)CC1CCCO1 (centres undefined),69*,10,1,1,10,·,-2,-4
C/C(=N\NC(=O)Cc1ccc(Cl)cc1)c1ccc(F)cc1,·,·,·,·,2,·,·,·
O=C(NCCCCCCNC(=O)c1ccc(Br)s1)c1ccc(Br)s1,37*,10,-1,3,-4,2,-2,20
COc1ccc(NC(=O)c2cccc(NC(=O)c3ccccc3)c2)cc1,·,·,·,·,9,·,·,·
Nc1ccc(Nc2nc(-c3cc4ccccc4oc3=O)cs2)cc1,84*,-95,14,1,-10,1,77*,99*
CC(=O)n1cc(N(C(=O)CCl)c2ccc([N+](=O)[O-])cc2)c2ccccc21,63*,·,20,·,-1,2,46*,100*
Cn1c(-c2ccccc2)c[n+]2c1-c1ccccc1C2,85*,-9,63*,6,5,3,·,·
O=C(Nc1ccccc1)N1CCc2c([nH]c3ccccc23)C1C(F)(F)F (centres undefined),-2,·,0,·,0,-2,·,·
Oc1ccc(CN2CCC(Cc3ccccc3)CC2)c2cccnc12,83*,58*,0,3,-12,0,84*,98*
NC(=O)/C(=N\OC(=O)c1ccco1)c1nc(-c2ccc(Br)cc2)cs1,31*,37,6,3,-11,8,3,31*
Cc1ccc(NC(=O)C2=C(c3ccccc3)S(=O)(=O)CCS2(=O)=O)cc1,71*,93*,0,1,7,-1,40*,99*
Cc1cc(C)cc(NC(=O)/C=C/c2ccc([N+](=O)[O-])s2)c1,1,53*,50*,7,4,4,·,·
O=C(Nc1ccc(NC(=O)C2CC2)cc1)c1cccs1,·,·,·,·,-1,·,·,·
Cc1c(Cl)cccc1NC(=O)CC1Oc2ccccc2NC1=O (centres undefined),·,·,·,·,1,·,·,·
CCOc1ccc(NC(=O)C2CCN(S(C)(=O)=O)CC2)cc1,·,·,·,·,-4,·,·,·
COc1cc(N2C(=O)C=CC2=O)c(OC)cc1Cl,32*,·,2,·,16,0,-2,23
COc1ccc(N=Nc2n(C)c3ccccc3[n+]2C)cc1,26*,·,22,·,18,3,35*,22
Brc1ccc(-n2cnc(-c3ccccc3)c2)cc1,·,·,·,·,-2,·,·,·
SMILES,Ba/F3 V617F tox,APP transl inh,BaF3 tox,MT stabilizer,IEC-6 tox,b-catenin transl,BaF3 parental 2,JAK2V617F confrm
CC1(C)Cc2nc3sc4c(SCC(=O)NCc5ccco5)ncnc4c3cc2CO1,72*,-12,25,29*,13,59*,62*,90*
O=C(Cc1noc2ccccc12)Nc1ccccn1,0,-33,2,3,-4,0,·,·
CC1(C)C=C2C(=NN(c3ccccc3)C(N)=C2C#N)CO1,·,·,·,·,1,·,·,·
Cc1ccccc1C(=O)N1CCN(c2ccccn2)CC1,-1,-7,3,3,2,-6,·,·
CC(C)c1cccc(OCCN2CCCC2)c1,·,·,·,·,2,·,·,·
CCC1CN(C(=O)N2CCC(C(=O)NCCc3ccccc3OC)CC2)c2ccccc2O1 (centres undefined),·,·,·,·,8,·,·,·
